According to ChEMBL document CHEMBL4725345, “DFG-1 Residue Controls Inhibitor Binding Mode and Affinity, Providing a Basis for Rational Design of Kinase Inhibitor Selectivity” (J Med Chem, 2020):

Experiments:
[1] = target: Dual specificity protein kinase CLK4 (Homo sapiens, UniProt Q9HAZ1); conditions: dose 10.0 µM, time 10.0 min
[2] = target: TGF-beta receptor type-2 (Homo sapiens) (UniProt P37173); test: Binding affinity to TGFBR2 (unknown origin) assessed as change in melting temperature at 10 uM incubated for 10 mins using SYPRO orange dye by RT-PCR-based fluorescence assay
Summary of the method: (§1)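 Recombinant kinase domain at 2 μM in 10 mM HEPES pH 7.5, 500 mM NaCl, mixed with 10 μM inhibitor for 10 min at room temperature; SYPRO orange added at 1:1000; temperature-dependent unfolding fluorescence read on a real-time PCR instrument; Tm shift derived by a previously described method.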

[3] = target: Dual specificity protein kinase CLK1 (Homo sapiens, UniProt P49759); conditions: dose 10.0 µM, time 10.0 min
[4] = target: T1, Dual specificity tyrosine-phosphorylation-regulated kinase 2 (Homo sapiens) (UniProt Q92630); test: Binding affinity to DYRK2 (unknown origin) assessed as change in melting temperature at 10 uM incubated for 10 mins using SYPRO orange dye by RT-PCR-based fluorescence assay
T1 sequence (whole entry): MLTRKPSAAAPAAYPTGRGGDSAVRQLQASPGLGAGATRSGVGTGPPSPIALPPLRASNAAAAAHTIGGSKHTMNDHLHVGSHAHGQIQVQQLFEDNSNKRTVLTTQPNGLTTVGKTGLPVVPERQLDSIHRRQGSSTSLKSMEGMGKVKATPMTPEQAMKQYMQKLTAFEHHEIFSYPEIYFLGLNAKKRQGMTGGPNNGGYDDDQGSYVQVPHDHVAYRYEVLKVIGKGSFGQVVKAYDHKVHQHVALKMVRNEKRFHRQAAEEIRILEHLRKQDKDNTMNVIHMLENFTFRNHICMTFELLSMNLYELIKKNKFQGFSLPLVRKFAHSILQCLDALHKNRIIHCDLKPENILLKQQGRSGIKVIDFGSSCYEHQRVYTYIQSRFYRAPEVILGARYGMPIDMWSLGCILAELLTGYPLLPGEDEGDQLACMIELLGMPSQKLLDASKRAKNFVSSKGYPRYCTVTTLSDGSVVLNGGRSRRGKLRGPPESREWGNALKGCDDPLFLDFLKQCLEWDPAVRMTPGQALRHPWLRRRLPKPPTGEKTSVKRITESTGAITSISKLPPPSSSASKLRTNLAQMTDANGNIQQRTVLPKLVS
Summary of the method: as §1

[5] = target: Activin receptor type-1B (Homo sapiens) (UniProt P36896); test: Binding affinity to ACVR1B (unknown origin) assessed as change in melting temperature at 10 uM incubated for 10 mins using SYPRO orange dye by RT-PCR-based fluorescence assay
Summary of the method: as §1

[6] = target: Dual specificity protein kinase CLK2 (Homo sapiens) (UniProt P49760); conditions: dose 10.0 µM, time 10.0 min
[7] = target: TGF-beta receptor type-1 (Homo sapiens) (UniProt P36897); test: Binding affinity to TGFBR1 (unknown origin) assessed as change in melting temperature at 10 uM incubated for 10 mins using SYPRO orange dye by RT-PCR-based fluorescence assay
Summary of the method: as §1

[8] = target: Activin receptor type-2A (Homo sapiens) (UniProt P27037); test: Binding affinity to ACTR2 (unknown origin) assessed as change in melting temperature at 10 uM incubated for 10 mins using SYPRO orange dye by RT-PCR-based fluorescence assay
[9] = target: Casein kinase I isoform epsilon (Homo sapiens) (UniProt P49674); test: Binding affinity to CSNK1E (unknown origin) assessed as change in melting temperature at 10 uM incubated for 10 mins using SYPRO orange dye by RT-PCR-based fluorescence assay
Summary of the method: as §1

[10] = target: Activin receptor type-1-like (Homo sapiens) (UniProt P37023); test: Binding affinity to ACVRL1 (unknown origin) assessed as change in melting temperature at 10 uM incubated for 10 mins using SYPRO orange dye by RT-PCR-based fluorescence assay
Summary of the method: as §1

ΔTm [1]: > 6 °C
ΔTm [2]: > 6 °C
ΔTm [3]: > 4 °C
ΔTm [4]: > 4 °C
ΔTm [5]: > 6 °C
ΔTm [6]: > 4 °C
ΔTm [7]: > 6 °C
ΔTm [8]: > 6 °C
ΔTm [9]: > 4 °C
ΔTm [10]: > 6 °C
SMILES: CC(=O)c1cccc(-c2cnc3ccc(NCC4CC4)nn23)c1
